Screening results (PubChem)
SIAE primary: blocks human sialic acid acetylesterase; SIAE FP-Rh probe binding, fluorescence polarization; inhibition, % at 9.66 µM; 370,000 compounds, 0.69% hits;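 active = inhibition above a cutoff: mean of compounds within the control limits plus 3 SD of those, cut at about 17% in these data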;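 also: 0% = plate median of compound wells and 100% = probe without SIAE protein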
Target sequence (Q9HAT2 whole entry, looked up): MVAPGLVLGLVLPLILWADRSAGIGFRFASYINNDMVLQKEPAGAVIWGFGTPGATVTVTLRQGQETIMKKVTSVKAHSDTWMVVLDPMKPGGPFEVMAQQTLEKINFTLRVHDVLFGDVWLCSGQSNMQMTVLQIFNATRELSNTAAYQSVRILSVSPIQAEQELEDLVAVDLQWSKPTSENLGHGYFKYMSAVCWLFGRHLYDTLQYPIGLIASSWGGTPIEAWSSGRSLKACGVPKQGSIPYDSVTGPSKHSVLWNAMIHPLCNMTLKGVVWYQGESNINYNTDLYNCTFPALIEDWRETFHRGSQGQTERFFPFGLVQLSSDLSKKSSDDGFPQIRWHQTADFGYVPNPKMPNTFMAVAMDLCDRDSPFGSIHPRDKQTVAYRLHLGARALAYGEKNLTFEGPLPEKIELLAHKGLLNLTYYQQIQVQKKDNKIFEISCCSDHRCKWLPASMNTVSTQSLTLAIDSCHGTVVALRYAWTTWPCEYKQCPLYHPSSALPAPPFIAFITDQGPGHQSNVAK
TCR-CD3 inh: human TCR-CD3 binding inhibition; TAMRA-labeled TCR probe fluorescence, biochemical; inhibition, % at 9.4 µM; 360,000 compounds, 0.37% hits; AID 651800;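 also: recombinant mutant TCR 2C K166C tagged with TAMRA read by polarization; 0% = receptor in buffer alone and 100% = receptor with positive control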
PRMT1 inh: inhibitors of human PRMT1; Q99873; recombinant PRMT1, activity-based probe fluorescence polarization; inhibition, % at 2.79 µM; 370,000 compounds, 1.3% hits; AID 652257;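 active = inhibition above about 21% made by adding two undisclosed values, limit read from the data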
HTRA1 inhibitor: inhibitors of human serine peptidase HTRA1; Q92743; recombinant HTRA1, FP-rhodamine activity-based probe, fluorescence polarization; inhibition, % at 5.96 µM; 340,000 compounds, 0.5% hits; AID 504803; in the data active = inhibition above about 36%;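 also: 0% = enzyme with DMSO and 100% = wells lacking enzyme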
mABHD4 FP: ABHD4 (mouse) inhibition, primary FP screen | inhibition, % at 8.92 µM | 370,000 compounds, 0.54% hits | purified mABHD4, FP-Rh probe fluorescence polarization;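 active = inhibition exceeding the mean over every tested compound plus 3 SD, cut at about 30% in these data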;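 also: 0% = plate median of compound wells and 100% = S159A mutant with DMSO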
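Assay system: wild-type mouse ABHD4 protein; compound: single nominal dose of 8.92 µM, 0.89% DMSO final; schedule: 45 min + 60 min at 25 °C; measured by: FP readout, ex 525 nm / em 598 nm; evaluation: % inhibition of FP-Rh probe binding versus controls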
HTRA1 conf: HTRA1 (human) inhibition, confirmation | AID 540248 | recombinant HTRA1, FP-rhodamine activity-based probe, fluorescence polarization | 1,600 compounds, 66% hits | inhibition, % at 5.96 µM | shares compounds with HTRA1 inhibitor;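 active = mean inhibition over three repeats above a set limit taken from the earlier primary screen, cut at about 37% in these data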;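 also: 0% = HTRA1 with DMSO and 100% = wells lacking HTRA1; inhibitors block probe binding so polarization drops and inhibition rises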
BSA probe FL: BSA probe counter-screen for TCR-CD3 inhibitors; inhibition, % at 9.4 µM; 1,200 compounds, 10% hits; shares compounds with TCR-CD3 inh; AID 652035; TAMRA-labeled BSA probe fluorescence counterscreen; in the data active = inhibition above about 23%;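 also: 0% = buffer low control and 100% = reference high control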
TCR-CD3 inh conf: TCR-CD3 interaction inhibition, confirmation. inhibition, % at 9.4 µM. shares compounds with TCR-CD3 inh. 1,200 compounds, 48% hits. TAMRA-labeled TCR probe fluorescence binding assay
PRMT1 inh conf: confirmation of human PRMT1 inhibitors; shares compounds with PRMT1 inh; recombinant His-PRMT1, activity-based probe fluorescence polarization; inhibition, % at 2.79 µM; 3,300 compounds, 42% hits; AID 687036;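 active = mean inhibition across replicates above the hit cutoff derived for the earlier primary screen, cut at about 22% in these data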
ABHD4 confirm: confirmation of mouse ABHD4 inhibitors; shares compounds with mABHD4 FP; AID 720658; 1,800 compounds, 55% hits; purified mABHD4, FP-Rh probe fluorescence polarization; inhibition, % at 8.92 µM;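 active = mean inhibition across replicates above the hit cutoff set in the primary screen, cut at about 30% in these data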;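 also: 0% = wild-type ABHD4 with DMSO and 100% = catalytically dead S159A mutant with DMSO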
* marks the source's active call; other numbers are inactive results; x = not tested or not shown; ! = a repeat was not active. Shown are actives, neighbours in structure and some others; about 2.7% of the full set was active somewhere. Rule as the data show it, unless noted: active = inhibition above about 19%; inactive = the rest.

SMILES	SIAE primary	TCR-CD3 inh	PRMT1 inh	HTRA1 inhibitor	mABHD4 FP	HTRA1 conf	ABHD4 confirm	others
O=C1CC(N2CCOCC2)C(=O)N1c1ccc(Cl)cc1 (centres undefined)	10	0	3	1	-5	x	x
CC(=O)c1ccc(OCCCC(=O)NCc2nnc3ccccn23)cc1	2	-5	2	6	-3	x	x
CCCCCCCCCCCCCCCCn1cc[n+](C)c1	-1	-4	2	66*	44*	81*	51*
O=C(CCN1C(=O)/C(=C/c2ccccc2Cl)SC1=S)NNC(=O)c1ccccc1O	-2	43*	-3	55*	-2	70*	x	BSA probe FL=3;TCR-CD3 inh conf=34*
COc1ccc(CCn2c(O)cc3nn(-c4nc5ccccc5s4)c(=O)c-3c2C)cc1	2	1	7	42*	37*	88*	17
O=C(O)c1cccc(N/N=C(\N=Nc2ccccc2)c2ccccc2)c1	7	6	3	59*	72*	74*	104*
CC1CSC(N(C(=O)c2ccc(S(C)(=O)=O)cc2)c2ccc(Cl)cc2)=N1 (centres undefined)	-2	6	-1	-3	11	x	x
Cc1ccc(Nc2nc(N)nc(N)c2N=O)cc1Cl	13	-7	1	x	8	x	x
C/C(=N\NC(=O)c1c(C)nc2ccccn12)c1ccc(O)cc1O	5	49*	0	9	14	x	x	BSA probe FL=-12;TCR-CD3 inh conf=37*
CN1OC[C@@H]2CN(C(=S)Nc3cc(C(F)(F)F)cc(C(F)(F)F)c3)[C@H](c3ccccc3Br)C[C@@H]21	-3	-6	7	x	-8	x	x
Cc1ncc(CO)c(/C=N/NC(=O)c2cc3c(s2)CCCC3)c1O	7	38*	-1	17	8	x	x	BSA probe FL=-13;TCR-CD3 inh conf=27*
CCCn1ncc(CN2CCC(n3nccc3NC(=O)CCc3ccccc3)CC2)c1C	4	3	-2	-6	5	x	x
COCCN=c1scc(-c2cccs2)n1/N=C/c1ccc(O)c(O)c1O	-3	5	54*	79*	55*	67*	x	PRMT1 inh conf=27*
Cc1cc(C)c2nc(NNC(=O)c3cc(=O)c4ccccc4o3)sc2c1	2	-7	13	69*	40*	59*	61*
O=C1C(NS(=O)(=O)c2ccccc2)=C(N2CCN(c3ccc(F)cc3)CC2)C(=O)c2ccccc21	2	-6	6	48*	53*	63*	63*
O=C1c2ccccc2C(=O)c2c(O)c(O)cc(O)c21	12	25*	27*	72*	73*	71*	61*	BSA probe FL=44*;TCR-CD3 inh conf=34*;PRMT1 inh conf=21
Cc1cc(C(=O)N/N=C/c2ccc(O)c(O)c2O)c(C)n1-c1ccccc1	15	30*	4	67*	61*	67*	47*	BSA probe FL=-18;TCR-CD3 inh conf=29*
COc1ccccc1Cc1c(-c2cccc(Cl)c2)nc2c3ccccc3ccn12	-2	0	-2	x	-3	x	x
COc1ccc(CCNC(=O)CC2C(=O)NCCN2CC(C)(C)C)cc1 (centres undefined)	4	5	-1	1	0	x	x
C[C@@H](NC(=O)/C(C#N)=C/c1ccc(O)c(O)c1)c1ccccc1	11	3	15	68*	54*	91*	28
CCN(CC)c1ccc(C(NC(=O)C(C)C)c2ccc3cccnc3c2O)cc1 (centres undefined)	15	-10	1	56*	5	61*	x
COc1ccc(N2CCN(C(c3cccs3)C(C)NC(=O)C(=O)N3CCCCC3)CC2)cc1 (centres undefined)	11	0	2	6	2	x	x
O=C1C=C(c2ccc(CO)cc2)C[C@@H](c2ccc3c(c2)OCO3)C1	0	-1	1	1	2	x	x
O=C(N/N=C/c1cc([N+](=O)[O-])ccc1O)c1c[nH]c2ccccc12	7	21*	-3	5	2	x	x	BSA probe FL=-6;TCR-CD3 inh conf=14
N#C/C(=C\c1ccc(O)c(O)c1)C(=O)Nc1ccccc1	10	12	16	68*	73*	177*	43*
SMILES	SIAE primary	TCR-CD3 inh	PRMT1 inh	HTRA1 inhibitor	mABHD4 FP	HTRA1 conf	ABHD4 confirm	others
Cc1cccc(OCCC(=O)NNC(=O)Cn2nc(C)cc2C)c1	-6	-4	-6	-1	-2	x	x
Cc1c(C)n(CCc2ccccc2)c2ncnc(NN)c12	1	-5	-4	0	3	x	x
CCc1ccc(Cn2ncc3c(C(=O)O)cc(C)nc32)cc1	-2	0	-1	0	-2	x	x
Cc1cc2cc(CNC(=O)COc3ccccc3)ccc2n1C	7	27*	0	45*	32*	5	-7	BSA probe FL=14;TCR-CD3 inh conf=9
COC(=O)c1cc2c(-c3ccccc3)cc3ccccn3c-2c1C(=O)OC	-5	2	6	11	15	x	x
O=C(NN1C(=O)/C(=C/C=C/c2ccco2)SC1=S)c1ccccc1O	10	0	42*	40*	31*	19	-26	PRMT1 inh conf=32*
O=C1/C(=C\c2cccc(O)c2O)SC(=S)N1Cc1ccccc1	-6	-2	94*	54*	13	65*	x	PRMT1 inh conf=14
O=C1C(NS(=O)(=O)c2cccs2)=C(N2CCN(c3cccc(Cl)c3)CC2)C(=O)c2ccccc21	7	-5	11	58*	55*	75*	56*
CC(=O)c1cccc(NC(=S)NC(=O)c2ccccc2)c1	6	-4	-1	-2	0	x	x
CCc1nc2nc(C)c(NS(=O)(=O)c3ccc(Cl)s3)c(=O)n2[nH]1	2	-4	-10	8	7	x	x
CCC(=O)N(Cc1ccco1)C1CC(=O)N(c2ccccc2)C1=O (centres undefined)	0	0	1	-5	3	x	x
Cc1cc(SCC(=O)N/N=C/c2ccc(O)c(O)c2)nc2ccccc12	3	26*	4	78*	35*	74*	31*	BSA probe FL=-10;TCR-CD3 inh conf=39*
NC(=O)c1ccc(NC(=O)COc2cccc3ccccc23)cc1	-2	1	-2	-4	-2	x	x
Cn1c(=O)n(C)c2cc(/C=N/N=C3/NC(=O)C(CC(=O)O)S3)ccc21 (centres undefined)	-2	41*	-1	-2	4	x	x	BSA probe FL=2;TCR-CD3 inh conf=22*
CNC(=O)CSc1nc2nn(-c3ccccc3)c(=O)c-2c2n1CCCCC2	x	x	x	6	x	x	x
O=C(OCc1ccccc1)[C@H](Cc1ccccc1)NC(=O)[C@@H]1CC=C[C@@H]2CCN(Cc3ccccc3)C(=O)[C@@H]21	0	x	-2	x	8	x	x
O=C(Cn1nc(C(=O)O)c2ccccc2c1=O)Nc1cccc(S(=O)(=O)N2CCCCCC2)c1	-14	-3	-11	0	-3	x	x
